# Only some compounds are listed: those with a hit (about 2.5% of all), similar ones and a draw of the others.
# NadD block = NadD (S. aureus) enzyme inhibition; purified NadD enzyme, colorimetric absorbance read-out; inhibition, % at 20 µM; 0.78% of 360,000 active; AID 602399; in the data active means inhibition above about 26%
# GRK2 inh = human GRK2 inhibition via aptamer displacement | P25098 | bead flow cytometry, FAM-aptamer displacement from GRK2 | inhibition of aptamer binding, % at 10 µM | 0.59% of 330,000 active | AID 488847;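 active means inhibition of aptamer binding above 40%, roughly 3 SD of noise, on plates passing a quality check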;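 further: median bead fluorescence of bound FAM aptamer so fluorescent compounds give negative values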
# SENP1 inh = blocks the human SENP1 SUMO protease catalytic domain; inhibition, % at 10 µM; recombinant SENP1 catalytic domain, CyPet-SUMO1-YPet FRET cleavage; AID 624204; 0.21% of 360,000 active; Q9P0U3;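 active means inhibition at least 30% at 10 µM, raw YFP signal under a set limit, fluorescence ratio 0.5 to 1.5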;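 further: 0% = enzyme with DMSO and 100% = no enzyme wells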
#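 material = recombinant human SENP1 catalytic domain, His6-tagged | quantity = 20 pM enzyme | reagent = 25 nM SUMO1 FRET substrate | compound dosing = 10 µM single point, 0.5% DMSO | timing = 50 min enzyme reaction, room temperature, light-protected | detection = FRET, CFP and YFP emission | control set = no-enzyme low, enzyme-DMSO high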
# ABHD5-PLIN5 inh = inhibitors of human ABHD5-perilipin-5 interaction | Q00G26+Q8WTS1 | Split G. princeps luciferase complementation, luminescence, 4 h | inhibition, % at 4 µM | 0.78% of 360,000 active | AID 602281;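 active means inhibition above the mean inhibition across every tested compound plus 3 SD, cut at about 22% in these data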;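 further: 0% = DMSO only wells and the 100% control is not disclosed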
# B2AR ag = activates human beta-2 adrenergic receptor causing internalization; Am2.2-beta2AR cells, FAP receptor internalization, flow cytometry; response, % (no concentration beside the values); 0.43% of 340,000 active; AID 504454;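 active means response above a set limit, near 3 SD of response in nonfluorescent compounds, cut at about 42% in these data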
# Target sequence (P07550 whole entry, looked up): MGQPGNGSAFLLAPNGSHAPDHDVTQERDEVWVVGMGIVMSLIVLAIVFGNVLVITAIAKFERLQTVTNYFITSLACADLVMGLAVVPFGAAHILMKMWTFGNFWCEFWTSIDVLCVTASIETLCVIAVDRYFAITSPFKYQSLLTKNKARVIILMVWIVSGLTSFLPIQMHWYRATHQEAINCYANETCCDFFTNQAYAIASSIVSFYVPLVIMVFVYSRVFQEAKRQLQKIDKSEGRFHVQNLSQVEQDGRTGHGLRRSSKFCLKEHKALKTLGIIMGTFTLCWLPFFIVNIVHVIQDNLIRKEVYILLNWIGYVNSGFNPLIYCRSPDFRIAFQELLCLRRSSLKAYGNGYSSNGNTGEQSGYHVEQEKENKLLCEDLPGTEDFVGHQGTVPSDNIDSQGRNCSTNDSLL
# B2AR ag CP1 = agonists of human beta-2 adrenergic receptor | shares compounds with B2AR ag | Am2.2-beta2AR cells, FAP surface receptor, flow cytometry; active compounds read low | percent response (surface receptor), % at 10 µM | 25% of 1,100 active;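 active means surface receptor percent response at or below 58%, roughly 3 SD from nonfluorescent compounds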
# FAP fluor counter = flagged in Am2.2 fluorescence counterscreen for beta-2AR agonists | shares compounds with B2AR ag | Am2.2 cells, FAP fluorogen flow cytometry; active compounds read low | calls only at 10 µM | 1,100 tested, under 10 active;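 active means percent response below a set limit in fluorescence channel 1 and below 50% in channel 8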
# Starred values were filed as active, the others as inactive; i = inactive; . = no result shown.
SMILES,NadD block,GRK2 inh,SENP1 inh,ABHD5-PLIN5 inh,B2AR ag,B2AR ag CP1,FAP fluor counter
O=C1CC(c2ccccc2)(c2ccccc2)c2ccccc21,-1,.,4,-2,59*,39*,i
OC(C#Cc1ccccn1)c1cccs1 (centres undefined),-3,2,-30,-9,63*,118,i
CCN(CC)/C(=N/S(=O)(=O)c1ccc(C)cc1)c1ccccc1,-3,0,0,-1,78*,110,i
Clc1ccccc1-c1ncnc2ccc(Br)cc12,-6,4,1,-2,96*,115,i
CCOC(=O)C1Nc2ccc(C)cc2C2C=CCC12 (centres undefined),0,.,-14,11,2,.,.
COc1ccc(OC)c(NC(=O)COc2ccc(Br)cc2)c1,-5,0,0,3,68*,105,i
O=C1/C(=C/c2ccccc2)SC(=S)N1C1CCS(=O)(=O)C1 (centres undefined),-7,1,1,-1,-3,.,.
O=C(Nc1ncc2c(n1)CC(c1ccccc1)CC2=O)c1ccco1 (centres undefined),-5,0,-3,1,-18,.,.
CCS(=O)(=O)c1ccc2c(c1)N(S(C)(=O)=O)CC(C(=O)NN)O2 (centres undefined),-1,0,0,5,-5,.,.
O=C(Oc1c(CN2CCOCC2)cc(Cl)c2cccnc12)c1ccccc1F,-1,2,0,2,-10,111,i
Cc1cccc(S(=O)(=O)Nc2ccc(-c3cn4ccccc4n3)cc2)c1,3,0,2,8,79*,131,i
Cc1ccc(-c2nnc(SCc3nc4ccccc4[nH]3)n2Cc2ccco2)cc1,0,0,-14,-5,-32,106,i
COc1ccc(C(=O)Nc2nc3cc4c(cc3s2)OCCO4)c(OC)c1,-5,0,-1,8,54*,101,i
CC1CCN(C(=O)C(C)Sc2nc(-c3ccccc3)cc(C(F)(F)F)n2)CC1 (centres undefined),-2,0,1,-5,15,111,i
CCOc1ccc(S(=O)(=O)N(CC(=O)Nc2cccnc2)c2ccc(F)cc2)cc1,-7,5,3,-7,-5,.,.
CC1=NN(C(N)=S)C(=O)C1N=Nc1ccccc1O (centres undefined),5,3,-1,9,10,.,.
COc1cc(OC)cc(C2=Cc3ccccc3C(CC(C)=O)N2c2ccc(-c3cncnc3)cc2)c1 (centres undefined),13,.,-5,-10,.,.,.
COc1ccc(C(CCNC(C)c2ccccc2)c2ccc(F)cc2)cc1 (centres undefined),0,5,2,13,42*,99,i
Cc1noc(C)c1C(=O)Nc1cccc2ncccc12,2,0,1,9,9,.,.
O=C(C(c1ccccc1)c1ccccc1)N1CCN(c2ccccn2)CC1,-2,3,3,-2,113*,16*,i
COC(=O)Nc1ccc(S(=O)(=O)N2CCCc3cccc(O)c32)cc1,-3,2,0,10,52*,82,i
CCCC(=O)N1CCN(c2ccc(NC(=O)c3ccc([N+](=O)[O-])o3)cc2Cl)CC1,-5,.,2,0,42*,4.8*,i
O=C(c1ccc(S(=O)(=O)Nc2ccccc2F)cc1)N1CCCC1,-3,.,2,8,5,.,.
O=S(=O)(NCCNS(=O)(=O)c1ccc(F)cc1)c1ccc(F)cc1,-3,0,2,-4,0,.,.
CCN1CCN(C(=O)/C=C/c2ccc(C)o2)CC1,-5,0,-7,-1,2,.,.
SMILES,NadD block,GRK2 inh,SENP1 inh,ABHD5-PLIN5 inh,B2AR ag,B2AR ag CP1,FAP fluor counter
CCCc1nc2oc3c(Cl)ncnc3c2c2c1CCCC2,-4,1,1,2,44*,90,i
CCOC(=O)/C=C/C(=O)Nc1ccc(S(=O)(=O)Nc2c(C)cc(C)cc2C)cc1,0,0,1,11,-5,.,.
Cc1ccc(-n2nnc3c(SCC(=O)NCC4CCCO4)ncnc32)cc1 (centres undefined),-5,0,1,8,51*,92,i
O=C(N/N=C/c1ccc(F)cc1)c1cc(-c2ccccn2)nc2ccccc12,1,.,1,-7,-3,.,.
O=C(O)c1cc(NC(=O)c2cccc(N3C(=O)c4ccccc4C3=O)c2)cc(C(=O)O)c1,-4,0,2,1,8,110,i
CC(C)n1cnc2cc(NCc3ccccc3O)ccc21,0,2,0,3,3,.,.
COc1cccc(CNC(=O)N2CCN(c3ccccc3)CC2)c1,-6,0,1,-2,-5,.,.
N#CCCN(C(=O)COC(=O)c1ccc(S(=O)(=O)N2CCCC2)cc1)c1cccc(Cl)c1,10,0,-1,7,2,.,.
Cc1ccc(CNC(=O)CCCCn2c(=O)[nH]c3ccsc3c2=O)cc1,-9,2,2,10,12,121,i
COc1cccc(-c2ocnc2C(=O)Nc2ccc(N3CCOCC3)cc2N2CCOCC2)c1,2,0,1,0,2,.,.
COc1cc(NC(=O)c2ccc3c(c2)OCO3)ccc1NC(=O)c1ccco1,4,1,1,10,-1,112,i
COc1ccc(C2c3c(c(C)c(C)oc3=O)Oc3c(C)c(C)oc(=O)c32)cc1,0,2,2,16,1,.,.
Cc1ncc(CN2CCCC(C(=O)Nc3ccc(-c4cccc(F)c4)cc3)C2)s1 (centres undefined),-3,0,1,-2,51*,25*,i
Cc1c(C(=O)N(CCC#N)c2ccccc2)sc2nc3n(c(=O)c12)CCCC3,1,0,0,4,-20,.,.
CC(C)(C)C1CCC(C(=O)Nc2ccccc2)CC1 (centres undefined),-1,0,3,4,51*,64,i
O=C(NC1CCc2ccccc21)c1cc(COc2cncc(Cl)c2)on1 (centres undefined),-2,23,-2,3,5,123,i
O=C(NC1CC1)c1cc(Cl)nc2ccccc12,-6,.,-1,-4,-3,.,.
CC(=O)Nc1ccc2c(c1)C(N1CC3CCC(CC3)C1)c1ccccc1-2 (centres undefined),0,.,1,-10,43*,97,i
